Experimental data gathered from unrelated publications.
Lines come from different studies, so protocols differ.
Target: DNA-dependent protein kinase catalytic subunit (PRKDC, Homo sapiens, UniProt P78527)

`O=C(CSc1nc2nccnc2c(=O)n1CCc1ccccc1)Nc1nccs1` has an inhibition of 23% (enzyme activity, inhibitor; 10 µM).
`Cc1ccc(C(=O)NCc2ccsc2)cc1C#Cc1cn(C(C)C)c2ncnc(N)c12` gave an activity vs control of 95% (enzyme activity, inhibitor; 1 µM).
The activity vs control of `Cc1cc(NC(=O)c2cccc3cc(-c4cccc5[nH]nc(N)c45)ccc23)ccc1F` is reported as 99% (enzyme activity, inhibitor; 0.1 µM).
With `Cc1ccc(NC(=O)c2ccc(C)c(C(F)(F)F)c2)cc1C#Cc1nn(C2CCC(O)CC2)c2ncnc(N)c12` (stereo not drawn) the remaining signal was 94% (cell-free assay; 10 µM).
`COc1cc2ncnc(Nc3ccc(Oc4ccccc4)c(C)c3C)c2cc1OC` gave an inhibition of 9% (enzyme activity, inhibitor; 1 µM).
`CC(C)(C)c1nc(-c2cccc(NS(=O)(=O)c3c(F)cccc3F)c2F)c(-c2ccnc(N)n2)s1` has a remaining activity of 92% (enzyme activity, inhibitor, radiometric; 1 µM).
The inhibition of `CS(=O)(=O)Nc1cccc(-c2csc(NC(=O)CSc3nc4nccnc4c(=O)n3CCc3ccccc3)n2)c1` is reported as 12% (enzyme activity, inhibitor; 10 µM).
For `COc1cc2ncnc(Nc3ccc(Oc4ccccc4)cc3C)c2cc1OC`, the inhibition was 9% (enzyme activity, inhibitor; 1 µM).
With `CC(C)(C)c1nc2c(s1)c1nc(N)ncc1c1ccc(NS(=O)(=O)c3c(F)cccc3F)c(F)c12` the remaining activity was 94% (enzyme activity, inhibitor, radiometric; 1 µM).
`Cc1cnc(NC2CCOCC2)nc1-n1cnc(C(=O)NC(CN)c2cc(F)cc(Cl)c2)c1` (stereo not drawn) gave a remaining activity of 119% (enzyme activity, inhibitor, radiometric; 1 µM).
`C=CC(=O)Nc1cc(Nc2nccc(Nc3cc(Cl)c(F)cc3C(C)(C)O)n2)c(OC)cc1N1CC[C@@H](N(C)C)C1` has an inhibition of -1% (enzyme activity, inhibitor; 1 µM).
The inhibition of `CNc1cc(Oc2cc(C(=O)Nc3cc(N4CCN(C)CC4)cc(C(F)(F)F)c3)ccc2C)ncn1` is reported as -44.8% (target engagement in cells, inhibitor, chemoproteomics; Huh-7; 1 µM).
